Source: PubChem BioAssay
OX1R antag-1: OX1R (HCRTR1) antagonists, primary screen, fluorescence, CHO/OX1R cells, Fluo-8 calcium, orexin A | Orexin/Hypocretin receptor type 1 (Homo sapiens), O43613 | Fluo-8 calcium fluorescence | inhibition, % at 5 µM | 330,000 tested, 0.43% active | AID 434989, 2010;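 active means inhibition above its plate's threshold, mean inhibition of all tested compounds on the plate plus 3 SD, cut at about 37% in these data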;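 further: 0% = orexin A challenge wells and 100% = SB-334867-A antagonist wells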
TAAR1 agonist: human TAAR1 agonists, primary screen, Fluo-8 calcium fluorescence, CHO RD-HGA16 cells | activation, % at 3 µM | 360,000 tested, 0.99% active | Trace amine-associated receptor 1 (Homo sapiens), Q96RJ0 | vehicle wells 0%, saturating PEA agonist 100%;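 active means activation above the mean activation of all test compounds in the run plus 3 SD, cut at about 38% in these data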
Target sequence (Q96RJ0 whole entry, looked up): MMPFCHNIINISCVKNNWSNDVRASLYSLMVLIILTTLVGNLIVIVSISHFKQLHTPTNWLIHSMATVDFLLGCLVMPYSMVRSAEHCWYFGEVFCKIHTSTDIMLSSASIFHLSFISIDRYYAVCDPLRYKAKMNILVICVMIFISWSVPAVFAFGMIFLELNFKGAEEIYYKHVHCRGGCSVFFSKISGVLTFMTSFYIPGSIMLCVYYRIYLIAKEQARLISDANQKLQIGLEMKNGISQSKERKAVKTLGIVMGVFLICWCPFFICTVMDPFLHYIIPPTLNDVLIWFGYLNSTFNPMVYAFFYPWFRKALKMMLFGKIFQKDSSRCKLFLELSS
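System: CHO-derived RD-HGA16 cells with stable Gα16 and human TAAR1. Times: 17-24 h plating, Fluo-8 75 min 37 °C, 30 min RT. Measured by: calcium-sensitive Fluo-8 signal, excitation 470-495, emission 515-575 nm. Read-out basis: % activation relative to PEA EC100 response. Control set: DMSO and PEA EC100. Repeats: no replicates (n 1).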
GalR3 antag: GalR3 antagonists in HEK293 cells, primary screen, cell-based, fluorescence readout. 360,000 tested, 0.44% active. HEK293 GalR3-CNG cAMP membrane potential fluorescence; galR3 body fused to GalR1 C-terminus. inhibition, % at 3 µM. Galanin receptor type 3 (Homo sapiens), O60755;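 active means inhibition above the screen-wide average plus 3 SD, cut at about 13% in these data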;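 further: forskolin and galanin both at EC90 stimulate the cells; cAMP rise reported by CNG channel membrane potential dye signal; 0% = forskolin plus galanin with DMSO and 100% = forskolin alone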
TAAR1 antagonist: human TAAR1 antagonists, primary screen, Fluo-8 calcium fluorescence, CHO RD-HGA16 cells. antagonist. inhibition, % at 3 µM. 360,000 tested, 1.5% active;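 active means inhibition above a per-plate cutoff, the mean inhibition of test compounds on that plate plus 3 SD, cut at about 49% in these data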;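 further: 0% = DMSO plus EC80 beta-PEA response and 100% = DMSO alone without agonist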
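Test system – hTAAR1-expressing CHO RD-HGA16 cells, Gα16-coupled · Also added – β-PEA at EC80 concentration, post-compound challenge · Compound – 3 µM, single point · Incubation – dye loading 75 min at 37 °C, then 30 min room temperature · Measured by – Fluo-8 intracellular calcium dye fluorescence, real-time kinetic reads · Benchmarks – vehicle and agonist controls · Replicates – singlicate, one well per test compound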
OX1R antag-2: antagonists of human orexin 1 receptor (OX1R) | Orexin/Hypocretin receptor type 1 (Homo sapiens), O43613 | OX1R-expressing cells, FRET antagonist read-out | inhibition, % at 6.6 µM | 330,000 tested, 1.8% active | AID 485270, 2010; in the data active means inhibition mostly above about 38%, no sharp cut-off; inactive means mostly below about 40%;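 further: 0% = agonist challenge alone and 100% = reference antagonist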
CHO parental Ca: ATP-evoked calcium signal inhibitors, parental CHO, primary screen, counter-screen for OX1R antagonist project, cell-based, fluorescence, Fluo-8 calcium dye; parental CHO-K1, ATP-induced calcium, Fluo-8 fluorescence; inhibition, % at 5.6 µM; 330,000 tested, 0.63% active; AID 463079, 2010;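 active means inhibition above that plate's mean sample inhibition plus 3 SD, cut at about 26% in these data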;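 further: 0% = ATP-challenged DMSO wells and 100% = DMSO wells without ATP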
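Material: Parental CHO cells | Reagent: ATP | Compound dosing: Single nominal dose of 5.6 µM per compound | Detection: Intracellular calcium via Fluo-8 no-wash fluorescent dye | Read-out: % inhibition of ATP-induced calcium mobilization | Benchmarks: Low control ATP plus DMSO, high control DMSO only | Replicates: Singlicate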
Starred values were filed as active, the others as inactive; . = no result shown. This is a sample that favours compounds with a hit; in the whole collection about 4.3% have one here.

SMILES	OX1R antag-1	TAAR1 agonist	GalR3 antag	TAAR1 antagonist	OX1R antag-2	CHO parental Ca
N#CC(=C1NC(=O)c2ccccc21)c1nc2ccccc2n1CCO	.	14	4	38	.	.
Cc1cccc(N2CCN(CC(=O)Nc3ccc(S(=O)(=O)N4CCOCC4)cc3)CC2)c1C	34	9	-2	-1	26	55*
O=C(c1cc2ccc([N+](=O)[O-])cc2oc1=O)N1CCOCC1	-1	5	0	-25	57*	-7
COc1cccc(-c2nn3c(-c4cccc(C)c4)nnc3s2)c1	-4	-1	-7	14	57*	-29
Cc1cc2cc(CCNC(=O)C(C)C)c(=O)[nH]c2cc1C	-8	6	-5	-13	5	-3
Cc1ccc(S(=O)(=O)N[C@H](C(=O)NC2CCC(C)CC2)C(C)C)cc1 (stereo partly drawn)	-38	2	-4	-1	6	-19
COc1ccc(NC(=O)c2ccc(C)cc2)cc1	-10	0	-10	4	9	-3
CCN(CC)S(=O)(=O)c1ccc(N2CCCC2)c(NC(=O)CSCc2c(C)noc2C)c1	.	5	-4	-23	.	.
CCOc1ccc([C@@H]2CC=C(C(=O)O)[C@H](c3ccc(Cl)cc3)N2S(=O)(=O)c2ccc(C)cc2)cc1	-5	0	-6	12	35	-2
CCC(C)NC(=O)CSc1nc2n[nH]c(C)c2c(=N)n1-c1ccc(OC)cc1 (stereo not drawn)	-15	4	0	-6	50	-10
O=C1/C(=C\c2ccc(Cl)c(Cl)c2)CN(C(=O)CCN2CCOCC2)C/C1=C/c1ccc(Cl)c(Cl)c1	.	12	-3	57*	.	.
O=C(Nc1cccc2ccccc12)/C(=C\c1cccc([N+](=O)[O-])c1)NC(=O)c1cccs1	19	5	7	36	56*	-8
CC(C)CCNC(=O)C1CC(c2ccc(C(F)(F)F)cc2)=NO1 (stereo not drawn)	-4	9	1	12	53	52*
CCCCn1c(N)c(N(CCOC)C(=O)COC(=O)COc2ccc(CC)cc2)c(=O)[nH]c1=O	3	0	0	-12	2	1
CCOc1cc(/C=N/NC(=O)CCn2nnc3ccccc32)ccc1O	-12	3	6	-1	46*	2
CC(C)(C)CC(C)(C)NC(=S)Nc1ccc2nc(-c3ccccn3)c(-c3ccccn3)nc2c1	-19	7	-5	13	8	3
CC(C)NC(=O)COC(=O)c1ccccc1CSC1=NCCS1	-4	5	-7	-1	16	4
CCc1nnc(NS(=O)(=O)c2ccc(Nc3ccc4nonc4c3[N+](=O)[O-])cc2)s1	-20	5	-3	21	49*	-8
Cc1ccc(C(=O)NNC(=O)c2cc(C)nc3ccccc23)cc1	-29	1	-5	4	6	-12
O=C(CCc1ccccc1)N/N=C/c1cccc(O)c1	-21	-1	-8	3	22	-14
Cc1nc2nc(C)n(CCN3CCOCC3)c(=O)c2c(-c2cccc([N+](=O)[O-])c2)c1C(=O)CCCCCCCCCCN1CCC(c2ccccc2)(c2ccccc2)CC1	.	18	-7	49*	.	.
CN(C)c1ncc(S(=O)(=O)c2ccccc2)c(-c2ccc(Cl)cc2Cl)n1	-13	8	-4	23	53*	4
O=[N+]([O-])c1ccc(N2N=C(c3ccco3)CC2c2ccccc2)cc1 (stereo not drawn)	26	9	1	42	0	6
COc1cccc(CN(C)C(=O)c2cc(-c3ccc(OC)c(OC)c3)nc3ccccc23)c1	.	3	-4	51*	.	.
CCOc1ccc(Cl)cc1-c1cc(C(=O)Nc2ccc(OC)cc2OC)[nH]n1	.	4	-5	15	.	.
